The test system of experiment [1] is MCF7. The experiment is described as follows: Viability of MCF7 cells at 100 uM. Format: functional, Homo sapiens. An outline of the steps: (§1)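 Cells grown in DMEM with 10% FCS and 4 mM glutamine at 37 °C, plated in 96-well format, preincubated 12 h, then exposed 72 h. Live cells measured by Calcein AM (1 h) fluorescence at 485/538 nm; % viable cells given at 100 µM compound.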

Experiment [2] concerns MCF7. As to the kind of experiment: Increase in p53 expression level in MCF7 cells at 100 uM after 24 hrs. It is filed as functional, cell-based. The following applies: Homo sapiens. An outline of the steps: (§2)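 MCF7 cells were treated 24 h, lysed in Laemmli buffer and run on 10% SDS-PAGE. Proteins were blotted to nitrocellulose; loading checked with Ponceau-S; blocked with 5% milk in PBS-Tween. Specific antibodies applied overnight (pRb phosphosites Ser780, Ser807, Thr821; p53; p21WAF1), then peroxidase secondary at 1:2000 with ECL detection.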

Experiment [3] concerns HT-29. The experiment is described as follows: Cell cycle arrest in HT29 cells by accumulation at G2/M phase at 50 uM after 12 hrs. It is filed as functional, Homo sapiens. An outline of the steps: (§3)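 Subconfluent, asynchronous HT-29 cells were treated 3, 6 or 12 h, then pulsed with 10 µM BrdU for 30 min at 37 °C. Cells were fixed in ice-cold 70% ethanol, DNA denatured in 2 M HCl and neutralised with borate. Staining used FITC anti-BrdU, then propidium iodide (0.1 mg/mL) with RNase A. Analysis by flow cytometry with 488 nm laser.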

The target of experiment [4] is Ribosomal protein S6 kinase (P70S6K) (Homo sapiens) (UniProt Q9UBS0+P23443). The experiment is described as follows: Activity of P70S6K at 10 uM. It is filed as protein-complex assay. The method in brief: (§4)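 Radiometric kinase assay at 10 µM inhibitor, run in duplicate. c-Abl, CHK1, GSK3β, p70S6K, PKA and PKBα were run in 8 mM MOPS pH 7.0 with 0.2 mM EDTA. MAPK1 and SAPK2α were run in 25 mM Tris pH 7.5 with 0.02 mM EGTA. CK2 was run in 20 mM HEPES pH 7.6, 0.15 M NaCl, 0.1 mM EDTA, 2 mM DTT and 0.1% Triton X-100. All had 10 mM Mg-acetate, 10 µM ATP, [γ-33P]ATP and a peptide substrate; 40 min; H3PO4 stop; P30 filter; scintillation counting.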

The subject of experiment [5] is HT-29. The experiment is described as follows: Cell cycle arrest in HT29 cells by accumulation at G2/M phase at 50 uM after 6 hrs. Format: functional, Homo sapiens. The method in brief:
as §3

The target in experiment [6] is Casein kinase II (Homo sapiens) (UniProt P67870+P68400+P19784). As to the kind of experiment: Activity of CK2 at 10 uM. It is filed as protein-complex assay. An outline of the steps: as §4
In experiment [7] the test system is HT-29. As to the kind of experiment: Cell cycle arrest in HT29 cells by accumulation at S phase at 50 uM after 12 hrs. Format: functional, Homo sapiens. An outline of the steps:
as §3

Experiment [8] deals with Cyclin-dependent kinase 2/cyclin E (Homo sapiens, UniProt P24941). As to the kind of experiment: Inhibition of CDK2/Cyclin E in presence of 15 uM ATP. It is filed as protein-complex assay.
The test system of experiment [9] is HT-29. The experiment is described as follows: Cell cycle arrest in HT29 cells by accumulation at G0/G1 phase at 50 uM after 3 hrs. It is filed as functional, Homo sapiens. The method in brief:
as §3

The test system of experiment [10] is HT-29. As to the kind of experiment: Cell cycle arrest in HT29 cells by accumulation at G2/M phase at 50 uM after 3 hrs. It is filed as functional, Homo sapiens. The method in brief:
as §3

The target of experiment [11] is Mitogen-activated protein kinase 1 (Homo sapiens) (UniProt P28482). The experiment is described as follows: Activity of MAPK1 at 10 uM. The method in brief:
as §4

The test system of experiment [12] is MCF7. The experiment is described as follows: Decrease in pRb phosphorylation in MCF7 cells after 24 hrs at 25 uM. Format: functional, cell-based. The following applies: Homo sapiens. The method in brief:
as §2

Experiment [13] relates to HT-29. The experiment is described as follows: Inhibition of CEA mRNA synthesis in HT29 cells measured as number of copies per 10^6 cells by RT PCR at 50 uM after 12 hrs. It is filed as functional, Homo sapiens. The method in brief: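 HT-29 cells were treated 3, 6 or 12 h; total RNA extracted with TRI reagent. 3 µg RNA reverse-transcribed with random primers and M-MLV RT at 42 °C for 60 min. CEA transcripts quantified by TaqMan real-time PCR: 50 cycles of 95 °C 15 s and 65 °C 15 s. Absolute copies came from amplicon standards of 30 to 10^6 copies, expressed per 10^6 cells. Samples run in duplicate PCR; values average of four determinations ± SD.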

For experiment [14], the system named is HT-29. The experiment is described as follows: Inhibition of GAPDH mRNA synthesis in HT29 cells measured as number of copies per 10^6 cells by RT PCR at 50 uM after 3 hrs. Format: functional, Homo sapiens. An outline of the steps:
(§5)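 HT-29 cells (5 × 10⁶) treated for 3, 6 or 12 h; total RNA extracted with TRI reagent, 3 µg reverse transcribed with random primers and M-MLV RT (42 °C, 60 min). Absolute transcript copies quantified by TaqMan real-time PCR, 50 cycles, against diluted gene-specific amplicon standards (30–1 000 000 copies); duplicate PCR per sample; values are means of four determinations ± SD.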

The subject of a further experiment is HOS. As to the kind of experiment: Viability of HOS cells at 100 uM. Format: functional, Homo sapiens. An outline of the steps:
as §1

The subject of experiment [15] is HT-29. The experiment is described as follows: Cell cycle arrest in HT29 cells by accumulation at S phase at 50 uM after 3 hrs. It is filed as functional, Homo sapiens. The method in brief: as §3
The next experiment has as its system K562. The experiment is described as follows: Viability of K562 cells at 100 uM. Format: functional, Homo sapiens. The method in brief: as §1
In experiment [16] the target is Cyclin-dependent kinase 7/ cyclin H (Homo sapiens, UniProt P50613). As to the kind of experiment: Inhibition of CDK7/Cyclin H in presence of 100 uM ATP. Format: protein-complex assay.
Chain of Cyclin-dependent kinase 7/ cyclin H (P51946 whole entry): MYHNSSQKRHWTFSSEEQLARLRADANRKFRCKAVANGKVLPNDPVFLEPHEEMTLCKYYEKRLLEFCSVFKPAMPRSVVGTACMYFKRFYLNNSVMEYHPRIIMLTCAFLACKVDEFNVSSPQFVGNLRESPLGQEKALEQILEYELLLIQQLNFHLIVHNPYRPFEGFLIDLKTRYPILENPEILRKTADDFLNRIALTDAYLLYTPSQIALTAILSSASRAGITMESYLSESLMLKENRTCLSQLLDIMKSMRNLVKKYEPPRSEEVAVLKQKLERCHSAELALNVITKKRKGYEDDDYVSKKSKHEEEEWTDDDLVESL
Chain of Cyclin-dependent kinase 7/ cyclin H (P50613 whole entry): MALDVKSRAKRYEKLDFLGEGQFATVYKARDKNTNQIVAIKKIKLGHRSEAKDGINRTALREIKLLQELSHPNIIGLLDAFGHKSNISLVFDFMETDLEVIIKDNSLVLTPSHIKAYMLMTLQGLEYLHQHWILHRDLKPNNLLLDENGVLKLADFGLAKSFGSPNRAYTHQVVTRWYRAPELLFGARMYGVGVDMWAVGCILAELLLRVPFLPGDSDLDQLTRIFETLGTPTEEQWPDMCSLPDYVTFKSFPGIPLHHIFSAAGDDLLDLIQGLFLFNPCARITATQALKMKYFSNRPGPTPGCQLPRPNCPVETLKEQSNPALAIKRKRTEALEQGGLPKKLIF
The test system of experiment [17] is HT-29. As to the kind of experiment: Inhibition of GAPDH mRNA synthesis in HT29 cells measured as number of copies per 10^6 cells by RT PCR at 50 uM after 12 hrs. Format: functional, Homo sapiens. An outline of the steps:
as §5

The source made the active and inactive calls. The calls are words filed in the database; no cut-off is given here.

What is called IC50 is the concentration that gives 50% inhibition.

Chain of Mitogen-activated protein kinase 1 (Homo sapiens) (P28482 whole entry): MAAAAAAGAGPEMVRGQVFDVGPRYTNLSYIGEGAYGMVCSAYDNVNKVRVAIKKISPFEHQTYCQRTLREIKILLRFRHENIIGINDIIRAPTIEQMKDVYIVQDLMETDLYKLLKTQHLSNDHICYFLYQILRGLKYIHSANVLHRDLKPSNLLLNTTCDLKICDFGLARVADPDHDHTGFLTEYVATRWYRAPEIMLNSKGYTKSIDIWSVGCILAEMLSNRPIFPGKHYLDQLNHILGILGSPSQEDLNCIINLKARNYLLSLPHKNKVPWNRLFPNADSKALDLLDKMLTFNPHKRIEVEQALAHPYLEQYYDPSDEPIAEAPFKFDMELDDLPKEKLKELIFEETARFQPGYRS

As to `Nc1n[nH]c(N)c1/N=N/c1ccc(O)cc1`, the Activity with MCF7 [1] worked out at 20%; in the experiment on HT-29 [3], 6.8%; in the experiment on HT-29 [5], 9.9%; with HT-29 [7], 66%; with HT-29 [9], 32.9%; in the experiment with HT-29 [10], 11.4%. The Activity in the experiment with HT-29 [13] stood at 12005; with HT-29 [14], 3342533; in the experiment on HOS, 22%; in the experiment on HT-29 [15] it was 55.7%; with K562, 23%; in the experiment with HT-29 [17], 1811960. The result in the experiment with MCF7 [2] and with MCF7 [12] was Active. Moreover, the residual activity came to 51% in experiment [4], 65% in [6] and 99% in [11]. In addition, the figures for the IC50 in experiment [8] and in [16] were 3.5 µM and 26 µM, respectively.

These data come from ChEMBL document CHEMBL1137343, “4-arylazo-3,5-diamino-1H-pyrazole CDK inhibitors: SAR study, crystal structure in complex with CDK2, selectivity, and cellular effects” (J Med Chem, 2006).
